Measured values of several laboratories.
Each line is one published result; the experiments were not run side by side.
Mode: inhibitor
rep main protease: Replicase polyprotein 1ab, main protease (rep, Severe acute respiratory syndrome coronavirus 2, UniProt P0DTD1)
rep methyltransferase: Replicase polyprotein 1ab, methyltransferase (rep, Severe acute respiratory syndrome coronavirus 2, UniProt P0DTD1)

For COc1cc(C[C@@H](C)[C@@H](C)Cc2cc(O)c(OC)c(OC)c2)cc(O)c1OC, the IC50 was 3.07 µM (rep main protease; enzyme activity; FRET).
Cc1c(O)cccc1C(=O)N[C@@H](CSc1ccccc1)[C@H](O)CN1C[C@H]2CCCC[C@H]2C[C@H]1C(=O)NC(C)(C)C has an IC50 of over 240 µM (rep main protease; enzyme activity).
With Cc1cc(-c2ccc(/N=N/c3ccc4c(S(=O)(=O)O)cc(S(=O)(=O)O)c(N)c4c3O)c(C)c2)ccc1/N=N/c1ccc2c(S(=O)(=O)O)cc(S(=O)(=O)O)c(N)c2c1O the IC50 was 4.84 µM (rep methyltransferase; enzyme activity).
With COc1nc2ccc(Br)cc2cc1[C@@H](c1ccccc1)[C@@](O)(CCN(C)C)c1cccc2ccccc12 the IC50 was 7.67 µM (rep main protease; enzyme activity).
O=c1c2ccccc2[se]n1-c1cccc2cccnc12 gave an IC50 of 2.6 µM (rep main protease; enzyme activity; FRET).
CCOC(=O)c1c(NC(=O)c2ccc3c(c2)CC(c2ccccc2)OC3=O)sc(C)c1C (stereo not drawn) gave an IC50 of 47.9 µM (rep methyltransferase; enzyme activity).
For Cc1c[nH]c2ncc(C(=O)N[C@H]3[C@H](CNc4cc(=O)n5ccccc5n4)CCC34CCC4)cc12, the IC50 was 32.7 µM (rep main protease; enzyme activity).
With N[C@@H](C(=O)N[C@@H]1C(=O)N2C(C(=O)O)=C(Cl)CS[C@H]12)c1ccccc1 the IC50 was 17.6 µM (rep main protease; enzyme activity).
The IC50 of CCCCC/C=C\C/C=C\CCCCCCCC(=O)O is reported as 38.8 µM (rep methyltransferase; enzyme activity).
Nc1nc2nc[nH]c2c(=S)[nH]1 gave an IC50 of over 60 µM (Replicase polyprotein 1ab, papain-like protease (rep, Severe acute respiratory syndrome coronavirus 2, UniProt P0DTD1); enzyme activity; FRET; pH 7.5).
CN(CCCN1c2ccccc2CCc2ccccc21)CC(=O)c1ccc(Cl)cc1 has an IC50 of 11.4 µM (rep main protease; enzyme activity).
CC(C)N(CCC(=O)c1ccc2ccccc2c1)Cc1ccccc1 has an IC50 of 5.99 µM (rep methyltransferase; enzyme activity).
With O=c1[nH]nc(Sc2ncc([N+](=O)[O-])s2)n1-c1ccc2c(c1)OCCO2 the IC50 was 0.3 µM (rep main protease; enzyme activity).
For Cc1cccc(C)c1OCC(=O)N[C@@H](Cc1ccccc1)[C@@H](O)C[C@H](Cc1ccccc1)NC(=O)[C@H](C(C)C)N1CCCNC1=O, the IC50 was over 20 µM (rep main protease; enzyme activity in cells).
For CCCCCC/C=C\CCCCCCCCCc1cc(O)cc(O)c1, the IC50 was over 100 µM (rep main protease; enzyme activity; with preincubation).
CC(C)(C)OC(=O)NCCc1nnc(S(=O)(=O)Cc2ccc(Cl)cc2Cl)o1 has an IC50 of 4.2 µM (rep main protease; enzyme activity).
The IC50 of Cc1cccc(C)c1OCC(=O)N[C@@H](Cc1ccccc1)[C@@H](O)C[C@H](Cc1ccccc1)NC(=O)[C@H](C(C)C)N1CCCNC1=O is reported as 206 µM (rep main protease; enzyme activity).
O=C1C=CC(=O)C2=C1C1c3ccccc3C2c2ccccc21 has an IC50 of 0.24 µM (rep main protease; enzyme activity).
O=C(NC1CCCc2c1[nH]c1ccccc21)c1cc(=O)[nH]c2ccccc12 (stereo not drawn) has an IC50 of 61.5 µM (rep methyltransferase; enzyme activity).
O=C(Cn1nnc2ccccc21)Nc1ccccc1N1CCc2sccc2C1 has an IC50 of over 100 µM (rep main protease; enzyme activity).
CCOc1nc2cccc(C(=O)OC(C)OC(=O)OC3CCCCC3)c2n1Cc1ccc(-c2ccccc2-c2nn[nH]n2)cc1 (stereo not drawn) gave an IC50 of 30 µM (rep methyltransferase; enzyme activity).
O=C1c2ccccc2NC(c2cc([N+](=O)[O-])ccc2O)N1N=Cc1cc([N+](=O)[O-])ccc1O (stereo not drawn) has an IC50 of over 40 µM (rep main protease; enzyme activity in cells).
The IC50 of CCOC(=O)c1c(NC(=O)c2cc3ccccc3o2)sc(C)c1C is reported as 27.9 µM (rep methyltransferase; enzyme activity).
CN1Cc2ccccc2[C@@H]2c3cccc4[nH]cc(c34)C[C@H]21 gave an IC50 of over 20 µM (rep main protease; enzyme activity).
